# CHOP inh: inhibitors of CHOP promoter induction, primary screen, cell-based, unfolded protein response, luciferase reporter; CHO-K1 CHOP-promoter luciferase, tunicamycin-induced, 15-18 h; inhibition, % at 10 µM; actives 3.8% (n = 220,000); AID 2732, 2010;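 active = compounds that reduced the stress-induced luciferase reporter signal by more than about 70% of percent inhibition, limit read from the data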;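 note: 0% = tunicamycin plus vehicle and 100% = wells without tunicamycin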
# GAA850 FXN act: FXN promoter activators, primary screen, cell-based, luciferase luminescence, HEK293 lucGAA850; actives 0.56% (n = 360,000); HEK293 lucGAA850 FXN promoter luciferase reporter, 24 h; percent of 10 µM SAHA response; activation, % at 6 µM; AID 540364, 2011;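 active = activation above the average of all compounds screened plus 3 SD, cutoff fixed separately per campaign, cut at about 7.5% in these data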;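 note: 0% = DMSO wells and 100% = 10 µM SAHA wells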
# XBP1 UPR activ: activators of adaptive XBP1 UPR arm, primary screen, cell-based, CHO-XBP1 luciferase reporter, luminescence, uHTS; IRE1-XBP1 UPR activation; percent of tunicamycin response, DMSO as zero; activation, % at 20 µM; actives 0.33% (n = 330,000);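 active = versus positive control, 20 µM dose yields 30% or more activation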;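 note: 100% = tunicamycin at 10 µg/mL and 0% = DMSO only wells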
#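 Material – CHO cell line with stable XBP1 luciferase reporter · Buffer or medium – F12 plus 10% FBS · Compound – single point, 20 µM final compound, 1% DMSO · Schedule – 16-18 h cell attachment at 37 °C, then 6 h compound exposure · Signal – Steady-Glo luminescence read · Benchmarks – high control tunicamycin 10 µg/mL final, low control DMSO vehicle only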
# UPR CHOP act: activators of apoptotic CHOP UPR arm, primary screen, cell-based, CHO-CHOP luciferase reporter, luminescence, uHTS. actives 0.34% (n = 330,000). activation, % at 10 µM. UPR activation; percent of tunicamycin response over DMSO baseline;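 active = at 10 µM dose, activation of 40% or more, normalized to positive control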;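 note: 100% = tunicamycin at 10 µg/mL and 0% = DMSO alone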
#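 Test system: CHO-CHOP cells, stable luciferase reporter of PERK-eIF2a-CHOP signalling | Quantity: 500 CHO-CHOP cells per well | Buffer or medium: F12 plus 10% serum | Compound dosing: 10 µM single point, 0.5% DMSO | Schedule: 6 h compound treatment, 37 °C | Signal: Luciferase luminescence | Control set: Tunicamycin high control, DMSO low control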
# XBP1 UPR conf: IRE1-XBP1 UPR arm activators, confirmation, cell-based, CHO-XBP1 luciferase reporter, luminescence, single concentration; AID 485299, 2010; shares compounds with XBP1 UPR activ; activation, % at 20 µM; actives 63% (n = 1,000);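 active = reporter signal at least 30% of the positive control's activation in two or more of four replicate wells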;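 note: plate controls were DMSO negative control for no effect and tunicamycin 10 µg/mL positive control for full effect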
# Starred values were filed as active, the others as inactive; nt = no result given. Many of the other results were omitted from the sample, so hits are more common in it than they were.
SMILES,CHOP inh,GAA850 FXN act,XBP1 UPR activ,UPR CHOP act,XBP1 UPR conf
COc1ccc(Cl)cc1N=Cc1c(O)c2ccccc2oc1=O,nt,0,42*,32,11
COc1ccc(/C=N/Nc2cc(N3CCCC3)nc(N3CCCC3)n2)cc1,31,1,-1,7,nt
C[C@@H]1CN([C@H](C)CO)C(=O)Cc2cc(NS(=O)(=O)c3ccc(Cl)cc3)ccc2O[C@H]1CN(C)Cc1ccc(C(F)(F)F)cc1,nt,-1,48*,28,22
COc1cccc(-c2sc3ccccc3c2-c2ccc(OCCN(C)C)cc2)c1,nt,-1,37*,3,54*
COc1ccc(CCCNC(=O)C2Cc3c(-c4cccc(NC(C)=O)c4)ccnc3O2)cc1 (configuration not stated),nt,-4,nt,nt,nt
CCOc1cccc2sc(N(CCCN(C)C)C(=O)c3ccc(S(=O)(=O)N(CC)Cc4ccccc4)cc3)nc12,nt,-3,43*,9,12
Cc1ccc(NC(=O)/C(C#N)=C(\N)C(Cl)(Cl)Cl)nc1,101*,7,30,25,-4
Cc1cc(C)c2c(c1)SC1=NC(c3ccccc3)(C(F)(F)F)NC(=O)N12 (configuration not stated),94*,1,46*,38,22
CCCc1cnc(Nc2nc(C(N)Cc3ccc(C(F)(F)F)cc3)cs2)nc1 (configuration not stated),nt,0,nt,nt,nt
Cc1cc(C)n(-c2nnc(NCc3ccc(Cl)cc3)nn2)n1,28,2,2,1,nt
Cc1nc(Sc2nnnn2C)c2c3c(sc2n1)CCC3,-100,2,37*,4,9
CCCCN1C(=O)/C(=C2/Sc3ccc(OC)cc3N2CC)SC1=S,nt,2,94*,8,49*
C#CCn1c(=NC(=O)c2ccc(Cl)s2)sc2cccc(OC)c21,79*,2,136*,10,112*
COc1cc(/C=C/c2ccc3cccc(O)c3n2)cc(OC)c1OC,nt,-5,77*,339*,1
COCCNC(=O)C1CC(c2cccc(F)c2)=NO1 (configuration not stated),-9,-1,31*,-1,0
CC(C)C(=O)N1CCC1(C)C(=O)Nc1ccc(-n2cccc2)cc1 (configuration not stated),nt,1,nt,nt,nt
N#Cc1ccc2sn(-c3ccccc3)c(=O)c2c1,nt,1,nt,nt,nt
O=C(O)c1ccccc1N/N=C/C1=C(N2CCOCC2)C(=C\c2ccccc2)/CC1,17,4,1,3,nt
O=C1Nc2ccccc2/C1=C/c1ccc([N+](=O)[O-])cc1,nt,0,75*,13,76*
O=C(Oc1ccc2c(c1)OCO2)c1cc2c(s1)CCC2,nt,0,37*,35,9
CCOC(=O)c1c(Nc2ccc(Cl)cc2)sc(/C=C2\C=Nc3ccccc32)c1O,76*,0,38*,4,15
O=C(CCCC(=O)NN=Cc1ccc(Cl)cc1Cl)NN=Cc1ccc(Cl)cc1Cl,nt,0,nt,nt,nt
C=CCn1c(SCCOc2ccccc2)nnc1C(C)NC(=O)c1ccccc1 (configuration not stated),12,-1,2,2,nt
COc1ccc(-c2csc(C(C)(O)c3ccc(OC)cc3)n2)cc1 (configuration not stated),nt,2,nt,nt,nt
Cc1c(Cl)cccc1Nc1nc(NCCO)c2ccccc2n1,nt,0,75*,9,58*
O=C(CSc1nc(-c2ccccc2F)nc2nc[nH]c12)Nc1c(Cl)cc(Cl)cc1Cl,-20,nt,-3,1,nt
ON=C1c2cc(OCCN3CCCCC3)ccc2-c2ccc(OCCN3CCCCC3)cc21,nt,5,-7,6,nt
Cc1ccc(S(=O)(=O)NN=C2CCCc3ccccc32)cc1,nt,-1,nt,nt,nt
CCOC(=O)c1sc(NC(=O)CN2C(=O)NC3(CCCCCCC3)C2=O)c(C(=O)OCC)c1C,14,0,-1,1,nt
CCOC(=O)/C=c1\s/c(=C\c2ccc(C(=O)OC)cc2)c(=O)n1CC(=O)Nc1ccccc1,-8,1,92*,27,1
